{
  "source": "ChEMBL document CHEMBL1121993",
  "about": "“A specific inhibitor of IgE-antibody formation: n-pentyl beta-D-fructopyranoside” (1982)",
  "format_in_all_cases": "functional",
  "key": {"Rattus norvegicus [1]": {"species_on_record": "Rattus norvegicus", "test": "Evaluated for effect against passive hemagglutinination in rats immunized with DNP-As and B. pertussis; PHA(log2)", "method_in_brief": "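Rats were immunized day 0 with 1 mg DNP-As plus 10¹⁰ killed B. pertussis, boosted day 5 with 0.5 mg DNP-As alone, and titers read on day 8. Dosing was 100 (mg/kg)/day ip for 5 days from day 0. Serum dilutions were incubated with DNP-As-coupled sheep erythrocytes for 2 h at 37 °C; complete agglutination endpoint as 2^n; means ± SE, eight rats.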"}, "Mus musculus [2]": {"species_on_record": "Mus musculus", "test": "Evaluated for effect against passive cutaneous anaphylaxis in female BALB/c mice immunized with 10 ug of DNP-As and 2 mg of Al(OH3) after day 30; PCA (log2)", "method_in_brief": "(§1)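 Female BALB/c mice received 10 μg DNP-As and 2 mg Al(OH)3 on day 0, then 100 (mg/kg)/day po in 2% NaHCO3 for 5 days after immunization. Sera were taken on days 10, 21 and 30 and pooled from five mice. PCA was done in normal male Wistar rats: serum id in duplicate, then 1 mg DNP-As with 5 mg Evans blue iv; titer is the greatest dilution with a reaction >5 mm.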"}, "Rattus norvegicus [3]": {"species_on_record": "Rattus norvegicus", "test": "Evaluated for effect against passive cutaneous anaphylaxis in rats immunized with DNP-As and B. pertussis; PCA (log2)", "method_in_brief": "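Rats were immunized with 1 mg DNP-As and 10^10 B. pertussis on day 0 and boosted with 0.5 mg DNP-As on day 5. Drug was given at 100 (mg/kg)/day ip for 5 days from day 0, and serum was taken on day 8. PCA was read in male Wistar rats after id serum, with iv DNP-As and Evans blue. Titer is the greatest dilution with a spot >5 mm; means ± SE of eight rats.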"}, "Mus musculus [4]": {"species_on_record": "Mus musculus", "test": "Evaluated for effect against passive hemagglutinination in female BALB/c mice immunized with 10 ug of DNP-As and 2 mg of Al(OH3) after day 21; PHA(log2)", "method_in_brief": "(§2)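 Female BALB/c mice were given 10 μg DNP-As and 2 mg Al(OH)3 on day 0, then 100 (mg/kg)/day po in 2% NaHCO3 for 5 days after immunization. Pooled sera from five mice (days 10, 21, 30) were serially diluted and mixed with sheep red cells coupled to DNP-As via glutaraldehyde, then held 2 h at 37 °C. Titer is the greatest dilution with complete agglutination, expressed as n of 2^n.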"}, "Mus musculus [5]": {"species_on_record": "Mus musculus", "test": "Evaluated for effect against passive cutaneous anaphylaxis in female BALB/c mice immunized with 10 ug of DNP-As and 2 mg of Al(OH3) after day 21; PCA (log2)", "method_in_brief": "as §1"}, "Mus musculus [6]": {"species_on_record": "Mus musculus", "test": "Evaluated for effect against passive hemagglutinination in female BALB/c mice immunized with 10 ug of DNP-As and 2 mg of Al(OH3) after day 10; PHA(log2)", "method_in_brief": "as §2"}, "Mus musculus [7]": {"species_on_record": "Mus musculus", "test": "Evaluated for effect against passive cutaneous anaphylaxis in female BALB/c mice immunized with 10 ug of DNP-As and 2 mg of Al(OH3) after day 10; PCA (log2)", "method_in_brief": "as §1"}, "Mus musculus [8]": {"species_on_record": "Mus musculus", "test": "Evaluated for effect against passive hemagglutinination in female BALB/c mice immunized with 10 ug of DNP-As and 2 mg of Al(OH3) after day 30; PHA(log2)", "method_in_brief": "as §2"}, "Mus musculus [9]": {"species_on_record": "Mus musculus", "test": "Evaluated for effect against passive hemagglutinination (PHA) in female BALB/c mice immunized with 10 ug of DNP-As and 2 mg of Al(OH3) after day 10; PHA(log2)", "method_in_brief": "as §2"}, "Mus musculus [10]": {"species_on_record": "Mus musculus", "test": "Evaluated for effect against passive cutaneous anaphylaxis (PCA) in female BALB/c mice immunized with 10 ug of DNP-As and 2 mg of Al(OH3) after day 10; PCA (log2)", "method_in_brief": "as §1"}, "Mus musculus [11]": {"species_on_record": "Mus musculus", "test": "Evaluated for effect against passive cutaneous anaphylaxis (PCA) in female BALB/c mice immunized with 10 ug of DNP-As and 2 mg of Al(OH3) after day 21; PCA (log2)", "method_in_brief": "as §1"}, "Mus musculus [12]": {"species_on_record": "Mus musculus", "test": "Evaluated for effect against passive hemagglutinination (PHA) in female BALB/c mice immunized with 10 ug of DNP-As and 2 mg of Al(OH3) after day 21; PHA(log2)", "method_in_brief": "as §2"}, "Rattus norvegicus [13]": {"species_on_record": "Rattus norvegicus", "test": "Evaluated for effect against passive hemagglutinination in female wistar rats; PHA(log2)", "method_in_brief": "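Female Wistar rats were immunized with 1 mg DNP-As plus 10¹⁰ killed B. pertussis on day 0, boosted on day 5 with 0.5 mg DNP-As, and sera taken on day 8. Compound in 2% NaHCO₃ was given at 100 (mg/kg)/day po for 5 days from day 0. Hemagglutination used DNP-As-coupled sheep RBC, 2 h at 37 °C; titer is the highest complete-agglutination dilution (log2); mean ± SE, eight rats.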"}, "Mus musculus [14]": {"species_on_record": "Mus musculus", "test": "Evaluated for effect against passive hemagglutinination (PHA) in female BALB/c mice immunized with 10 ug of DNP-As and 2 mg of Al(OH3) after day 30; PHA(log2)", "method_in_brief": "as §2"}, "Mus musculus [15]": {"species_on_record": "Mus musculus", "test": "Evaluated for effect against passive cutaneous anaphylaxis (PCA) in female BALB/c mice immunized with 10 ug of DNP-As and 2 mg of Al(OH3) after day 30; PCA (log2)", "method_in_brief": "as §1"}, "Rattus norvegicus [16]": {"species_on_record": "Rattus norvegicus", "test": "Evaluated for effect against passive cutaneous anaphylaxis in female wistar rats; PCA (log2)", "method_in_brief": "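Female Wistar rats (190–210 g) were immunized with 1 mg DNP-As plus 10^10 killed B. pertussis on day 0 and boosted with 0.5 mg DNP-As on day 5; serum was taken on day 8. Drug was given at 100 (mg/kg)/day po in 2% NaHCO3 for 5 days from day 0. Serum was then tested by PCA in normal male rats (Evans blue readout, >5 mm cutoff). Values are means ± SE, n=8.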"}},
  "data": [
    {"molecule": "OC[C@@]1(OCc2ccccc2)OC[C@@H](O)[C@H](O)[C@@H]1O", "values": [
      {"measurement": "PHA", "setting": "Rattus norvegicus [1]", "value": 9},
      {"measurement": "PCA", "setting": "Mus musculus [2]", "value": 8.4},
      {"measurement": "PCA", "setting": "Rattus norvegicus [3]", "value": 7},
      {"measurement": "PHA", "setting": "Mus musculus [4]", "value": 5},
      {"measurement": "PCA", "setting": "Mus musculus [5]", "value": 9},
      {"measurement": "PHA", "setting": "Mus musculus [6]", "value": 6},
      {"measurement": "PCA", "setting": "Mus musculus [7]", "value": 8.6},
      {"measurement": "PHA", "setting": "Mus musculus [8]", "value": 6}
    ]},
    {"molecule": "CCO[C@]1(CO)OC[C@@H](O)[C@H](O)[C@@H]1O", "values": [
      {"measurement": "PHA", "setting": "Mus musculus [9]", "value": 5},
      {"measurement": "PCA", "setting": "Mus musculus [10]", "value": 7.9},
      {"measurement": "PHA", "setting": "Rattus norvegicus [1]", "value": 7.9},
      {"measurement": "PCA", "setting": "Mus musculus [11]", "value": 8.3},
      {"measurement": "PHA", "setting": "Mus musculus [12]", "value": 5},
      {"measurement": "PCA", "setting": "Rattus norvegicus [3]", "value": 7.1},
      {"measurement": "PHA", "setting": "Rattus norvegicus [13]", "value": 8.5},
      {"measurement": "PHA", "setting": "Mus musculus [14]", "value": 6},
      {"measurement": "PCA", "setting": "Mus musculus [15]", "value": 7.8},
      {"measurement": "PCA", "setting": "Rattus norvegicus [16]", "value": 6.7}
    ]},
    {"molecule": "CCO[C@@]1(CO)O[C@H](CO)[C@@H](O)[C@@H]1O", "values": [
      {"measurement": "PCA", "setting": "Rattus norvegicus [3]", "value": 6.5}
    ]},
    {"molecule": "CCCCO[C@@]1(CO)O[C@H](CO)[C@@H](O)[C@@H]1O", "values": [
      {"measurement": "PCA", "setting": "Rattus norvegicus [3]", "value": 6.7}
    ]},
    {"molecule": "CCCO[C@@]1(CO)O[C@H](CO)[C@@H](O)[C@@H]1O", "values": [
      {"measurement": "PCA", "setting": "Rattus norvegicus [3]", "value": 7.3}
    ]},
    {"molecule": "CCO[C@]1(CO)O[C@H](CO)[C@@H](O)[C@@H]1O", "values": [
      {"measurement": "PCA", "setting": "Rattus norvegicus [3]", "value": 6.1}
    ]},
    {"molecule": "O=P1(N(CCCl)CCCl)NCCCO1", "note": "(centres undefined) [CYCLOPHOSPHAMIDE ANHYDROUS]", "values": [
      {"measurement": "PHA", "setting": "Rattus norvegicus [1]", "value": 1.3},
      {"measurement": "PCA", "setting": "Rattus norvegicus [3]", "value": "<2"}
    ]}
  ]
}
